# Active and inactive are the calls of the source.
# What was measured:
# P388 [1] = assay: Antitumor activity against mouse P388 cells allografted in mouse assessed as increase of median life span at 200 mg/kg, ip on day 1, 5 and 9 measured up to 60 days relative to control; type: functional; conditions: route intraperitoneal
# Outline: (§1)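 BDF1 or CDF1 mice inoculated ip with ascitic P388 leukemia cells. Dosing ip on days 1, 5 and 9. Deaths recorded for 60 days; % increase in median life span over controls. "Cures" are survivors/total at 60 days.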
# B16 [2] = assay: Antitumor activity against mouse B16 cells allografted in BDF1 mouse assessed as increase of median life span at 100 mg/kg, ip on day 1 to 9 measured up to 80 days relative to control; type: functional; conditions: route intraperitoneal
# Outline: (§2)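 BDF1 mice implanted ip with a homogenate from 0.05 g of B16 tumor. Test agent given ip on days 1-9. Deaths recorded for 80 days. Result is % increase in median life span over untreated controls. "Cures" are survivors/total at 80 days.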
# P388 [3] = assay: Antitumor activity against mouse P388 cells allografted in mouse assessed as increase of median life span at 250 mg/kg, ip on day 1, 5 and 9 measured up to 60 days relative to control; type: functional; conditions: route intraperitoneal; outline: as §1
# P388 [4] = assay: Antitumor activity against mouse P388 cells allografted in mouse assessed as disease cure at 250 mg/kg, ip on day 1, 5 and 9 measured up to 60 days; type: functional, organism-based; parameters: dose 250 mg/kg
# Outline: (§3)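 BDF1 or CDF1 mice inoculated ip with ascitic P388 leukemia cells, dosed ip on days 1, 5 and 9. Deaths recorded for 60 days; "cures" taken as number of survivors/total at 60 days.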
# P388 [5] = assay: Antitumor activity against mouse P388 cells allografted in ip dosed mouse assessed as minimum effective dose administered as single dose; type: functional; conditions: read-out: MED
# Outline: (§4)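 Drug given ip to P388 tumor-bearing mice, either once as a single dose or once each 4 days for three injections. Minimum effective dose defined as the dose giving 40% increase in life span over control, read from regression lines of log dose-response data.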
# B16 [6] = assay: Antitumor activity against mouse B16 cells allografted in BDF1 mouse assessed as increase of median life span at 0.8 mg/kg, ip on day 1 to 9 measured up to 80 days relative to control; type: functional; conditions: route intraperitoneal; outline: as §2
# P388 [7] = assay: Antitumor activity against mouse P388 cells allografted in mouse assessed as increase of median life span at 1.6 mg/kg, ip on day 1, 5 and 9 measured up to 60 days relative to control; type: functional; conditions: route intraperitoneal; outline: as §1
# P388 [8] = assay: Antitumor activity against mouse P388 cells allografted in ip dosed mouse assessed as minimum effective dose administered as once each 4 days for 3 total injection; type: functional; conditions: 96 h, read-out: MED; outline: as §4
# [9] = Toxicity in […] assessed as maximum tolerated dose administered as single dose; type: organism-based, P388; conditions: mouse, in vivo, ip
# [10] = Toxicity in […] assessed as maximum tolerated dose administered as once each 4 days for 3 total injection; type: organism-based, P388; conditions: mouse, in vivo, ip
# P388 [11] = assay: Antitumor activity against mouse P388 cells allografted in ip dosed mouse assessed as dose providing 40% increase in life span administered as once each 4 days for 3 total injection; type: functional
# Outline: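 P388 tumor-bearing mice dosed ip, either once as a single dose or once every 4 days for three injections. It was read from regression lines of log dose-response data.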
# [12] = Therapeutic index, ratio of MTD for mouse P388 cells allografted ip dosed mouse to MED for mouse P388 cells allografted in ip dosed mouse administered as single dose; type: organism-based; conditions: in vivo, read-out: TI
# Outline: (§5)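 Therapeutic index is MTD/MED for ip dosing, either single or once every 4 days ×3. MTD is the 10% lethal dose in normal mice over 21 days. MED is the dose giving a 40% life-span increase in P388-bearing mice. Both come from log dose-response regression lines.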
# [13] = Therapeutic index, ratio of MTD for mouse P388 cells allografted ip dosed mouse to MED for mouse P388 cells allografted in ip dosed mouse administered as once each 4 days for 3 total injection; type: organism-based; conditions: in vivo, read-out: TI; outline: as §5
# L5178Y [14] = assay: Ratio of adriamycin to compound for inhibition of RNA synthesis in mouse L5178Y cells; type: functional
# L5178Y [15] = assay: Ratio of adriamycin to compound for inhibition of DNA synthesis in mouse L5178Y cells; type: functional
# P388 [16] = assay: Antitumor activity against mouse P388 cells allografted in mouse assessed as increase of median life span at 3.1 mg/kg, ip on day 1, 5 and 9 measured up to 60 days relative to control; type: functional; conditions: route intraperitoneal
# Outline: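 BDF or CDF1 mice injected ip with ascitic leukemia cells, then dosed ip on days 1, 5 and 9. Deaths recorded for 60 days. Read-outs: percent increase in median life span over controls, and "cures" as survivors/total at 60 days.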
# P388 [17] = assay: Antitumor activity against mouse P388 cells allografted in mouse assessed as increase of median life span at 25 mg/kg, ip on day 1, 5 and 9 measured up to 60 days relative to control; type: functional; conditions: route intraperitoneal; outline: as §1
# P388 [18] = assay: Antitumor activity against mouse P388 cells allografted in mouse assessed as disease cure at 25 mg/kg, ip on day 1, 5 and 9 measured up to 60 days; type: functional, organism-based; parameters: dose 25 mg/kg; outline: as §3
# B16 [19] = assay: Antitumor activity against mouse B16 cells allografted in BDF1 mouse assessed as increase of median life span at 6.2 mg/kg, ip on day 1 to 9 measured up to 80 days relative to control; type: functional; conditions: route intraperitoneal; outline: as §2
# B16 [20] = assay: Antitumor activity against mouse B16 cells allografted in BDF1 mouse assessed as disease cure at 6.2 mg/kg, ip on day 1 to 9 measured up to 80 days; type: functional, organism-based; parameters: dose 6.2 mg/kg
# Outline: (§6)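 BDF1 mice implanted ip with homogenate from 0.05 g of B16 tumor, then dosed ip on days 1-9. Deaths recorded for 80 days; "cures" scored as survivors/total at 80 days.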
# [21] = tested on: Lewis lung carcinoma cell line; assay: Antitumor activity against mouse LLC cells subcutaneously implanted in mouse; type: functional, cell-based
# [22] = tested on: Lewis lung carcinoma cell line; assay: Antitumor activity against mouse LLC cells intravenously implanted in mouse; type: functional, cell-based
# B16 [23] = assay: Antitumor activity against mouse B16 cells allografted in BDF1 mouse assessed as increase of median life span at 200 mg/kg, ip on day […] measured up to 80 days relative to control; type: functional; conditions: route intraperitoneal
# P388 [24] = assay: Antitumor activity against mouse P388 cells allografted in mouse assessed as increase of median life span at 12.5 mg/kg, ip on day 1, 5 and 9 measured up to 60 days relative to control; type: functional; conditions: route intraperitoneal; outline: as §1
# P388 [25] = assay: Antitumor activity against mouse P388 cells allografted in mouse assessed as increase of median life span at 50 mg/kg, ip on day 1, 5 and 9 measured up to 60 days relative to control; type: functional; conditions: route intraperitoneal; outline: as §1
# B16 [26] = assay: Antitumor activity against mouse B16 cells allografted in BDF1 mouse assessed as increase of median life span at 25 mg/kg, ip on day 1 to 9 measured up to 80 days relative to control; type: functional; conditions: route intraperitoneal; outline: as §2
# B16 [27] = assay: Antitumor activity against mouse B16 cells allografted in BDF1 mouse assessed as disease cure at 25 mg/kg, ip on day 1 to 9 measured up to 80 days; type: functional, organism-based; parameters: dose 25 mg/kg; outline: as §6
smiles,measurement,setting,value
O=C1c2c(O)ccc(O)c2C(=O)c2c(NCCNCCN3CCOCC3)ccc(NCCNCCN3CCOCC3)c21,ILS at 200 mg/kg,P388 [1],136%
same,ILS at 100 mg/kg,B16 [2],233%
CN(C)CCCCNc1ccc(NCCCCN(C)C)c2c1C(=O)c1ccccc1C2=O,ILS at 250 mg/kg,P388 [3],0%
same,Activity,P388 [4],inactive
Cl.Cl.O=C1c2c(O)ccc(O)c2C(=O)c2c(NCCNCCO)ccc(NCCNCCO)c21 [MITOXANTRONE HYDROCHLORIDE],minimal effective dose,P388 [5],0.15 mg/kg
same,ILS at 0.8 mg/kg,B16 [6],> 272%
same,ILS at 1.6 mg/kg,P388 [7],> 500%
same,minimal effective dose,P388 [8],0.023 mg/kg
same,MTD,[9],4.2 mg/kg
same,MTD at 96 h,[10],3.4 mg/kg
same,Activity,P388 [11],300 mg/kg
same,selectivity ratio,[12],28
same,selectivity ratio at 96 h,[13],148
same,Ratio,L5178Y [14],7
same,Ratio,L5178Y [15],4
NCCNc1ccc(NCCN)c2c1C(=O)c1c(O)ccc(O)c1C2=O,ILS at 3.1 mg/kg,P388 [16],173%
CN(C)CCNc1ccc(NCCN(C)C)c2c1C(=O)c1ccc(C(=O)O)cc1C2=O,ILS at 250 mg/kg,P388 [3],0%
same,Activity,P388 [4],inactive
NCCCNc1ccc(NCCCN)c2c1C(=O)c1c(O)ccc(O)c1C2=O,ILS at 25 mg/kg,P388 [17],83%
same,Activity,P388 [18],inactive
same,ILS at 6.2 mg/kg,B16 [19],87%
same,Activity,B16 [20],inactive
O=C1c2c(O)ccc(O)c2C(=O)c2c(NCCNCCO)ccc(NCCNCCO)c21,Activity,[21],inactive
same,Activity,[22],inactive
O=C1c2c(O)ccc(O)c2C(=O)c2c(NCCN(CCO)CCO)ccc(NCCN(CCO)CCO)c21,ILS at 200 mg/kg,P388 [1],306%
same,ILS at 200 mg/kg,B16 [23],212%
O=C1c2c(O)ccc(O)c2C(=O)c2c(NCCNCCCO)ccc(NCCNCCCO)c21,ILS at 6.2 mg/kg,B16 [19],357%
same,ILS at 12.5 mg/kg,P388 [24],191%
O=C1c2c(O)ccc(O)c2C(=O)c2c(NCCCNCCO)ccc(NCCCNCCO)c21,ILS at 50 mg/kg,P388 [25],191%
same,ILS at 25 mg/kg,B16 [26],100%
same,Activity,B16 [27],inactive
